For one experiment, the target named is Plasma kallikrein (Homo sapiens, UniProt P03952). Briefly: Binding affinity to plasma kallikrein (unknown origin) assessed as inhibition constant using D-Pro-Phe,Arg,pNa,2HCl as substrate preincubated for 15 mins followed by substrate addition.
For experiment [1], the system named is Oryctolagus cuniculus. Briefly: Antithrombotic activity in New Zealand White rabbit model of AV-shunt induced thrombosis assessed as reduction in thrombosis weight by measuring inhibition of thrombosis formation at 5 mg/kg, administered as iv bolus dose and subsequently followed by 8 mg/kg/hr as iv infusion relative to control. The experiment is classed as functional. An outline of the steps: (§1)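 Male New Zealand White rabbits under urethane anesthesia (1.25 g/kg). A control-period AV shunt gave the baseline thrombus wet weight, found by subtraction. The compound in saline vehicle was then given as an IV bolus followed by continuous IV infusion via the jugular vein. A new AV shunt ran for 40 min. Result is % inhibition of thrombus formation, treatment versus control period. Three rabbits per group.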

Experiment [2] concerns Oryctolagus cuniculus. Briefly: Antithrombotic activity in New Zealand White rabbit model of AV-shunt induced thrombosis assessed as reduction in thrombosis weight by measuring inhibition of thrombosis formation at 0.5 mg/kg, administered as iv bolus dose and subsequently followed by 0.8 mg/kg/hr as iv infusion relative to control. The experiment is classed as functional. The method in brief: as §1

For a further experiment, the target named is Coagulation factor XI (Homo sapiens, UniProt P03951). Briefly: Binding affinity to coagulation factor 11a (unknown origin) assessed as inhibition constant using (p-Glu-Pro-Arg-pNa,HCl) as substrate preincubated for 5 mins followed by substrate addition and measured after 10 mins.
Experiment [3] is filed under the species Homo sapiens. Nature of the experiment: Competitive inhibition of coagulation factor 11a (unknown origin) assessed as Km at 0.02 uM using varying levels (p-Glu-Pro-Arg-pNa,HCl) as substrate by Lineweaver-Burk plot analysis. The method in brief: (§2)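 Same FXIa assay (37 °C, 5 min preincubation, 405 nm read), run at four substrate levels with final concentrations of 42.5, 85, 170 and 340. Km and Vmax were taken from a Lineweaver-Burk plot using the Michaelis-Menten relationship.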

For experiment [4], the species on record is Homo sapiens. Briefly: Competitive inhibition of coagulation factor 11a (unknown origin) assessed as Km at 0.04 uM using varying levels (p-Glu-Pro-Arg-pNa,HCl) as substrate by Lineweaver-Burk plot analysis. An outline of the steps: as §2
The species named for experiment [5] is Homo sapiens. Nature of the experiment: Competitive inhibition of coagulation factor 11a (unknown origin) assessed as Km at 0.01 uM using varying levels (p-Glu-Pro-Arg-pNa,HCl) as substrate by Lineweaver-Burk plot analysis. The method in brief: as §2
The next experiment concerns the target Coagulation factor X (Homo sapiens, UniProt P00742). Briefly: Binding affinity to coagulation factor 10a (unknown origin) assessed as inhibition constant using CH3OCO-D-CHA-Gly-Arg-pNA,ACOH as substrate preincubated for 10 mins followed by substrate addition. The method in brief:
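FXa was preincubated with compound or blank buffer at 25 °C for 10 min. Chromogenic substrate was added and absorbance read at 405 nm. Compounds came from DMSO stocks (10 mM) diluted in assay buffer. IC50 was derived from a concentration range.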

Experiment [6] is filed under the species Homo sapiens. Briefly: Competitive inhibition of coagulation factor 11a (unknown origin) using varying levels (p-Glu-Pro-Arg-pNa,HCl) as substrate by Lineweaver-Burk plot analysis. As to conditions: dose 0.005-0.04 µM. The method in brief: as §2
Experiment [7] relates to Oryctolagus cuniculus. Briefly: Antithrombotic activity in New Zealand White rabbit model of AV-shunt induced thrombosis assessed as reduction in thrombosis weight by measuring inhibition of thrombosis formation at 2.5 mg/kg, administered as iv bolus dose and subsequently followed by 4 mg/kg/hr as iv infusion relative to control. The format is functional. The method in brief:
as §1

The species entered for experiment [8] is Homo sapiens. Briefly: Selectivity ratio of Ki for coagulation factor 7a (unknown origin) to Ki for coagulation factor 11a (unknown origin).
Experiment [9] is filed under the species Homo sapiens. Nature of the experiment: Selectivity ratio of Ki for thrombin (unknown origin) to Ki for coagulation factor 11a (unknown origin).
The species entered for experiment [10] is Homo sapiens. Briefly: Selectivity ratio of Ki for coagulation factor 10a (unknown origin) to Ki for coagulation factor 11a (unknown origin).
The species entered for experiment [11] is Homo sapiens. Briefly: Competitive inhibition of coagulation factor 11a (unknown origin) assessed as Vmax at 0.005 to 0.04 uM using varying levels (p-Glu-Pro-Arg-pNa,HCl) as substrate by Lineweaver-Burk plot analysis. As to conditions: dose 0.005-0.04 µM. An outline of the steps:
as §2

A short description of experiment [12]: Binding affinity to thrombin (unknown origin) assessed as inhibition constant using H-D-Phe-Pip-Arg-pNA,2HCl as substrate preincubated for 10 mins followed by substrate addition. Also on record: species or system Homo sapiens. The method in brief: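 Thrombin was preincubated with compound or blank buffer at 25 °C for 10 min. Chromogenic substrate was added and absorbance read at 405 nm. Compounds came from DMSO stocks (10 mM) diluted in assay buffer. IC50 was derived from a concentration range.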

The species named for experiment [13] is Homo sapiens. Briefly: Selectivity ratio of Ki for plasma kallikrein (unknown origin) to Ki for coagulation factor 11a (unknown origin).
For a further experiment, the target named is T1, Coagulation factor VII (Homo sapiens, UniProt P08709).
T1 sequence (P08709 whole entry): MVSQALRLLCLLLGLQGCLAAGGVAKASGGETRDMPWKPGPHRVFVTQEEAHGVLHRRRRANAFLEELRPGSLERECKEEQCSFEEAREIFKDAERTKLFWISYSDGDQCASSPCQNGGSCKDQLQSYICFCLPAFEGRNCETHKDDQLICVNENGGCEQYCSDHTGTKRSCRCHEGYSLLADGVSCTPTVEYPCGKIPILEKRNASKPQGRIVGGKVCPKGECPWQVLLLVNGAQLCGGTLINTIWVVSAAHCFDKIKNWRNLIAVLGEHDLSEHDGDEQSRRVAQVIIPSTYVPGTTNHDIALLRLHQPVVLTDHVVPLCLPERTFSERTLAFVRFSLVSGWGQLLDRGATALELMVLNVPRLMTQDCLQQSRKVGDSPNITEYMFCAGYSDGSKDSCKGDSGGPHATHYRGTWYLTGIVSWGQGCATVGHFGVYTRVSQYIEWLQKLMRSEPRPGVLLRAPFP
Nature of the experiment: Binding affinity to coagulation factor 7a (unknown origin) assessed as inhibition constant using CH3SO2-D-CHA-But-Arg-pNA,ACOH as substrate preincubated for 10 mins followed by substrate addition and further incubated for 10 mins. The method in brief: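 FVIIa was preincubated with compound or blank buffer at 37 °C for 10 min. Chromogenic substrate was added and absorbance read at 405 nm. Compounds came from DMSO stocks (10 mM) diluted in assay buffer. IC50 was derived from a concentration range.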

The species named for experiment [14] is Homo sapiens. Nature of the experiment: Competitive inhibition of coagulation factor 11a (unknown origin) assessed as Km at 0.005 uM using varying levels (p-Glu-Pro-Arg-pNa,HCl) as substrate by Lineweaver-Burk plot analysis. An outline of the steps: as §2

SMILES strings stand for the structures. Where only a bound is given, the exact number is not on record here.

What is called Ki is a dissociation constant, usually derived from enzyme kinetics or from competition with a known ligand. One may read the Km as the substrate concentration at which the rate is half of its maximum. By Vmax is commonly meant the rate approached at saturating substrate.

Sequence of Coagulation factor XI (P03951 19-387 limits assumed): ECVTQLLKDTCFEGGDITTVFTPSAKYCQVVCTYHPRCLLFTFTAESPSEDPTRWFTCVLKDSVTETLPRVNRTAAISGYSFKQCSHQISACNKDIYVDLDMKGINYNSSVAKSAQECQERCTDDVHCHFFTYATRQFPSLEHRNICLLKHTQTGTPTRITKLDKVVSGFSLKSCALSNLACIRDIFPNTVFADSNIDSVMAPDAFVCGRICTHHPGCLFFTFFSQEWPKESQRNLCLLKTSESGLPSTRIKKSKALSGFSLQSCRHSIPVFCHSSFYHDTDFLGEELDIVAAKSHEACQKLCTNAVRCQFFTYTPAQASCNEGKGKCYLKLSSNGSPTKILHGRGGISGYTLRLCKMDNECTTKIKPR
Sequence of Coagulation factor XI (P03951 388-625 limits assumed): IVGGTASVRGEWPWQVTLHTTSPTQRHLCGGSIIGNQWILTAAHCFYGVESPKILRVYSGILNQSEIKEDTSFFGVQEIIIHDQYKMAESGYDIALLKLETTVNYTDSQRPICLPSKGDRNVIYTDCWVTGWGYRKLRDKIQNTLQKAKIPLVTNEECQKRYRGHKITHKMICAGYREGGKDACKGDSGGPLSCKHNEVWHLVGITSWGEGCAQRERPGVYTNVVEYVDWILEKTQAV
Sequence of Plasma kallikrein (P03952 20-390 limits assumed): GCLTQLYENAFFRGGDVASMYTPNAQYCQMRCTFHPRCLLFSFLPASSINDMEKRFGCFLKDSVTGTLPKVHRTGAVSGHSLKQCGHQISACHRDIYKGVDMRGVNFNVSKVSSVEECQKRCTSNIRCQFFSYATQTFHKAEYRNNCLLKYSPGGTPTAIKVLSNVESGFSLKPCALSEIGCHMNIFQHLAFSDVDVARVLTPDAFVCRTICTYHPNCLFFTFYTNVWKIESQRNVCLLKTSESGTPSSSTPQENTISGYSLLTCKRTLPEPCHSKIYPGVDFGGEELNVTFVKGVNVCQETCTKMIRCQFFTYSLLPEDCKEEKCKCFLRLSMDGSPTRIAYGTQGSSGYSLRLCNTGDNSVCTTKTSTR
Sequence of Plasma kallikrein (P03952 391-638 limits assumed): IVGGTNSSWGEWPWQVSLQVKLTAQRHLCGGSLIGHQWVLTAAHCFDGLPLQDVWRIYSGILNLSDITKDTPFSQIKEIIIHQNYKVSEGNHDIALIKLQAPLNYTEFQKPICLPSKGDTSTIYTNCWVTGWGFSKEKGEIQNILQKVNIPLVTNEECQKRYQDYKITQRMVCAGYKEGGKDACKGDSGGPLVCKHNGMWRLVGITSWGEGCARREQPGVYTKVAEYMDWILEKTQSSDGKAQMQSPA
Sequence of Coagulation factor X (P00742 41-179 limits assumed): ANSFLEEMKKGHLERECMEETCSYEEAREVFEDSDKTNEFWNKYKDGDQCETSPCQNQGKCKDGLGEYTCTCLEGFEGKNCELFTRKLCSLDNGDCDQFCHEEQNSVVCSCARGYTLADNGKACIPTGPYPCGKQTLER
Sequence of Coagulation factor X (P00742 235-488 limits assumed): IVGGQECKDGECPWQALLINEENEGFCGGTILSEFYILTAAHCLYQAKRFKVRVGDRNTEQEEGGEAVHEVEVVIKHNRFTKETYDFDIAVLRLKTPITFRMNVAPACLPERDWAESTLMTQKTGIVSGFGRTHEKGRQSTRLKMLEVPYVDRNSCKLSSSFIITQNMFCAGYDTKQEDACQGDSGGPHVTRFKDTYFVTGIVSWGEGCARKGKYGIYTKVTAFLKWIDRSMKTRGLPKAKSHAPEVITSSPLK

Take `Cc1nc(-c2cccc(Cl)c2F)n(O)c1C(=O)N[C@@H](Cc1ccc(NC(=O)C2CC2C)cc1)C(=O)Nc1ccc2[nH]c(C(=O)O)cc2c1` (stereo partly drawn): the inhibitory constant (Ki) was 0.192 µM on Plasma kallikrein; 0.009 µM at Coagulation factor XI; over 8 µM at Coagulation factor X; over 12.5 µM in [12]; 4.19 µM on Coagulation factor VII. For the same molecule, the “inhibition (INH)” value in the experiment with Oryctolagus cuniculus [1] amounted to 51.04%; in the experiment with Oryctolagus cuniculus [2] it was 26.8%; in the experiment on Oryctolagus cuniculus [7] it was 42.67%. The Km turned out to be 89.9 µM in the experiment listed under Homo sapiens [3], 128 µM in the experiment filed under Homo sapiens [4], 60.3 µM in the experiment listed under Homo sapiens [5] and 45.5 µM in the experiment listed under Homo sapiens [14]. Moreover, the inhibition result in the experiment listed under Homo sapiens [6] is “Dose-Dependent Effect”. For the same molecule, the Ratio Ki was over 400 in the experiment listed under Homo sapiens [8], over 400 in the experiment filed under Homo sapiens [9], over 400 in the experiment listed under Homo sapiens [10] and 21.3 in the experiment listed under Homo sapiens [13]. In the experiment filed under Homo sapiens [11], the Vmax was 0.17 µM/min.

The values above are taken from ChEMBL document CHEMBL4825671, “Design, synthesis and biological evaluation of novel FXIa inhibitors with 2-phenyl-1H-imidazole-5-carboxamide moiety as P1 fragment” (Eur J Med Chem, 2021).
